Data published in ChEMBL document CHEMBL1122536, “Novel pyrimidine and 1,3,5-triazine hypolipidemic agents” (J Med Chem, 1984).
Several values for one entry are separate records, joined by “and”; a condition that tells them apart may be missing. Identical values can stand only once.

Experiments:
[1] = Evaluated for the dose that causes 50 % lethality in Sprague-Dawley male rats; format: ADME, organism-based; conditions: rat, in vivo
[2] = tested on: Rattus norvegicus; assay: Hypolipidemic activity was assessed by measuring alpha-cholesterol in Sprague-Dawley male rats at 50 mg/kg; format: functional
Outline: (§1)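 Male Sprague-Dawley rats (185-g mean bodyweight) on a normal diet were dosed orally for 4 consecutive days at 50 mg/kg or 200 mg/kg. They were fasted 18 h, and blood was drawn from the abdominal aorta 24 h after the last dose. Serum total cholesterol, triglycerides (mg/100 mL) and lipoprotein α-cholesterol (% of total cholesterol) were measured. Groups of 10–40 rats were compared with controls by Student's t test.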

[3] = tested on: Rattus norvegicus; assay: Hypolipidemic activity was assessed by measuring triglycerides in Sprague-Dawley male rats at 50 mg/kg; format: functional; outline: as §1
[4] = tested on: Rattus norvegicus; assay: Hypolipidemic activity was assessed by measuring cholesterol in Sprague-Dawley male rats at 50 mg/kg; format: functional; outline: as §1
[5] = tested on: Rattus norvegicus; assay: Hypolipidemic activity was assessed by measuring body weight in F 344 rats at 20 mg/kg
[6] = tested on: Rattus norvegicus; assay: Hypolipidemic activity was assessed in Variation of the liver enzyme catalase was expressed as units per mg of protein in F 344 rats at 20 mg/kg
[7] = tested on: Rattus norvegicus; assay: Hypolipidemic activity was assessed by measuring alpha-cholesterol in Sprague-Dawley male rats at 200 mg/kg; format: functional; outline: as §1
[8] = organism: Rattus norvegicus; assay: Compound dose that causes […] in Sprague-Dawley male rats; format: functional
[9] = tested on: Rattus norvegicus; assay: Hypolipidemic activity was assessed by measuring liver weight in Sprague-Dawley male rats at 50 mg/kg; format: functional
[10] = tested on: Rattus norvegicus; assay: Hypolipidemic activity was assessed by measuring triglycerides in Sprague-Dawley male rats at 200 mg/kg; format: functional; outline: as §1
[11] = tested on: Rattus norvegicus; assay: Hypolipidemic activity was assessed by measuring cholesterol in Sprague-Dawley male rats at 200 mg/kg; format: functional; outline: as §1
[12] = tested on: Rattus norvegicus; assay: Hyperlipidemic activity was assessed by measuring triglycerides in Sprague-Dawley male rats at 50 mg/kg; format: functional
Outline: (§2)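 Sprague-Dawley rats were fed the hyperlipidemic Nath's diet for 15 days and dosed orally at 50 or 200 mg/kg, or at 6.25, 12.5 and 25 mg/kg on a diet with 0.5% cholesterol and cholic acid. After an 18-h fast they were killed on day 16, 24 h after the last dose. Serum total cholesterol and triglycerides were assayed, and liver weight was expressed per 100 g bodyweight. Groups were compared with Nath's-diet controls by Student's t test.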

[13] = organism: Rattus norvegicus; assay: (§3) Compound was evaluated for the dose that causes […] in Sprague-Dawley male rats; format: functional
[14] = tested on: Rattus norvegicus; assay: Hyperlipidemic activity was assessed by measuring liver weight in Sprague-Dawley male rats at 50 mg/kg; format: functional; outline: as §2
[15] = as §3; format: ADME, organism-based; conditions: rat, in vivo
[16] = tested on: Rattus norvegicus; assay: Hyperlipidemic activity was assessed by measuring triglycerides in Sprague-Dawley male rats at 25 mg/kg; format: functional; outline: as §2
[17] = tested on: Rattus norvegicus; assay: Hyperlipidemic activity was assessed by measuring liver weight in Sprague-Dawley male rats at 12.5 mg/kg; format: functional; outline: as §2
[18] = tested on: Rattus norvegicus; assay: Hyperlipidemic activity was assessed in variation of palmitoyl-CoA oxide (umol/min mg) in F 344 rats at 20 mg/kg.
[19] = tested on: Rattus norvegicus; assay: Hyperlipidemic activity was assessed by measuring triglycerides in Sprague-Dawley male rats at 6.25 mg/kg; format: functional; outline: as §2
[20] = tested on: Rattus norvegicus; assay: Hypolipidemic activity was assessed in Variation of the liver enzyme catalase was expressed as units per mg of protein in F 344 rats at 20 mg/kg; remark: listed apart in the source
[21] = tested on: Rattus norvegicus; assay: Hyperlipidemic activity was assessed by measuring cholesterol in Sprague-Dawley male rats at 25 mg/kg; format: functional; outline: as §2
[22] = tested on: Rattus norvegicus; assay: Hypolipidemic activity was assessed in Variation of the carnitine acetyl transferase was expressed as units per mg of protein in F 344 rats at 20 mg/kg
[23] = tested on: Rattus norvegicus; assay: Hyperlipidemic activity was assessed by measuring cholesterol in Sprague-Dawley male rats at 12.5 mg/kg; format: functional; outline: as §2
[24] = tested on: Rattus norvegicus; assay: Hypolipidemic activity was assessed inVariation of the enoyl-CoA oxide (umol/min mg) in F 344 rats at 20 mg/kg.
[25] = tested on: Rattus norvegicus; assay: Hyperlipidemic activity was assessed by measuring liver weight in Sprague-Dawley male rats at 25 mg/kg; format: functional; outline: as §2
[26] = tested on: Rattus norvegicus; assay: Hyperlipidemic activity was assessed by measuring cholesterol in Sprague-Dawley male rats at 6.25 mg/kg; format: functional; outline: as §2
[27] = tested on: Rattus norvegicus; assay: Hyperlipidemic activity was assessed by measuring triglycerides in Sprague-Dawley male rats at 12.50 mg/kg; format: functional; conditions: dose 12.5 mg/kg; outline: as §2
[28] = tested on: Rattus norvegicus; assay: Hyperlipidemic activity was assessed by measuring liver weight in Sprague-Dawley male rats at 6.25 mg/kg; format: functional; outline: as §2
[29] = tested on: Rattus norvegicus; assay: Hyperlipidemic activity was assessed by measuring cholesterol in Sprague-Dawley male rats at 50 mg/kg; format: functional; outline: as §2
[30] = dose 20 mg/kg, in the assay text read “F 344 rats at 20 mg/kg” for “Sprague-Dawley male rats at 50 mg/kg”

SMILES | LD50 [1] [mg/kg] | Alpha-cholesterol ([2]; dose 50 mg/kg) | Triglycerides [3] [mg/100 mL] | Cholesterol [4] [mg 100ml-1] | Alpha-cholesterol [7] [%] | Triglycerides [10] [mg/100 mL] | Cholesterol [11] [mg 100ml-1] | LD50 [15] [mg/kg] | also measured
CSc1nc(Cl)cc(Nc2cccc(C)c2C)n1 | 1250 | 72.3% | 106 | <54.2 |  |  |  |  | 
Cc1cccc(Oc2cc(Cl)nc(SCC(=O)O)n2)c1C | 1290 | 77% | < 56.4 | <67.7 |  |  |  |  | 
CCOc1nc(Nc2cccc(C)c2C)nc(SCC(=O)O)n1 |  |  |  |  | <82.2 | < 76.1 | 70.3 |  | Body weight [5]: 248 g; Catalase [6]: 50 U/mg protein; LD50 [8]: 1120 mg/kg; Liver weight [9, 30]: 3.1 g (100g of body weight)-1; Triglycerides [12]: <214.3 mg 100ml-1; Cholesterol [13]: 1054.8 mg 100ml-1; Liver weight [14]: 6.53 g 100g-1
Cc1cccc(Nc2nc(Cl)nc(OCC(=O)O)n2)c1C |  |  |  |  | <82.1 | < 65.5 | 72 | 1180 | 
Cc1cccc(Nc2cc(Cl)nc(NCC(=O)O)n2)c1C [ARONIXIL] | 1020 | 76.7% | < 71.6 | <63.6 |  |  |  |  | Body weight [5]: 266 g; Liver weight [9, 30]: 4.2 g (100g of body weight)-1; Triglycerides [16]: 312.1 mg 100ml-1; Liver weight [17]: 5.14 g 100g-1; Palmitoyl-CoA oxid [18]: 0.056 µM/min/mg; Triglycerides [19]: <205.2 mg 100ml-1; Liver catalase [20]: 61 mg of protein; Cholesterol [21]: <215.4 mg 100ml-1; Carnitine acetyl transferase [22]: 11 U/mg protein; Cholesterol [23]: 264.2 mg 100ml-1; Enoyl-CoA hydratase [24]: 3.7 uM min-1 (mg of protein)-1; Liver weight [25]: 5.31 g 100g-1; Cholesterol [26]: 257.4 mg 100ml-1; Triglycerides [27]: 263.8 mg 100ml-1; Liver weight [28]: 4.82 g 100g-1
CN(C)c1nc(Cl)nc(N(C)C)n1 |  | 70% |  | 84.8 |  |  |  |  | 
CN(C)c1nc(N)nc(Cl)n1 |  |  |  |  | 85.4 | < 78.2 | <105.6 | < 2000 | 
Cc1cccc(Oc2cc(Cl)nc(N(C)C)n2)c1C |  |  |  |  | 72.6 | 102 | 76.7 | < 2000 | 
Cc1cccc(Nc2cc(Cl)nc(SCC(=O)O)n2)c1C [PIRINIXIC ACID] | 1050 | 75.1% |  |  |  |  |  |  | Liver weight ([9]; dose 50 mg/kg): 8.23 g 100g-1 and 8.88 g 100g-1
Cc1cccc(N(C)c2cc(Cl)nc(SCC(=O)O)n2)c1C | 1010 | 78.6% | < 46.9 | 63.5 |  |  |  |  | 
Cc1cccc(N(C)c2cc(Cl)nc(N(C)C)n2)c1C |  |  |  |  | 90 | 89.8 | 63.2 | < 2500 | 
CN(C)c1cc(Cl)nc(SCC(=O)O)n1 | < 2500 | 81.7% and 72.2% |  |  |  |  |  |  | Cholesterol ([4]; 50 mg/kg): <62.5 mg 100ml-1 and <69.4 mg 100ml-1
Cc1cccc(Oc2cc(Cl)nc(OCC(=O)O)n2)c1C | 1210 | 74% | 91.1 | 67.1 |  |  |  |  | 
Cc1cccc(Nc2cc(Cl)nc(S)n2)c1C | 1840 |  |  |  | 73.2 | 95.6 | 76.3 |  | 
CCCCCCCCSc1nc(Cl)cc(Nc2cccc(C)c2C)n1 |  | 67.7% | 96.5 | 63.2 |  |  |  |  | 
CCOc1cc(Nc2cccc(C)c2C)nc(SCC(=O)NCCO)n1 | 2500 | 76.6% | < 64.3 | <65.7 |  |  |  |  | Body weight [5]: 192 g; Catalase [6]: 67.5 U/mg protein; Liver weight [9, 30]: 5.9 g (100g of body weight)-1; Cholesterol [29]: <479.8 mg 100ml-1; Triglycerides [12]: <206.6 mg 100ml-1; Liver weight [14]: 6.85 g 100g-1
Cc1cccc(Nc2nc(Cl)nc(N(C)C)n2)c1C |  |  |  |  | 78.6 | < 91.4 | 80.8 | < 2000 | 
CN(C)c1cc(Cl)nc(N(C)C)n1 | < 2500 |  |  | <103.7 |  |  |  |  | Alpha-cholesterol ([2]; dose 200 mg/kg, in the assay text read “200 mg/kg” for “50 mg/kg”): 75.7%
CN(C)c1nc(N)cc(Cl)n1 |  |  |  |  | <87.4 | < 89.9 | 71.4 | < 2500 | 
Cc1cccc(N(C)c2cc(Cl)nc(OCC(=O)O)n2)c1C | 1070 | 87.2% | < 80.7 | 66.4 |  |  |  |  | 
Cc1cccc(N(C)c2cc(Cl)nc(S)n2)c1C |  |  |  |  | 74.4 | < 79.1 | 65.8 | 1780 | 
Cc1cccc(Nc2nc(Cl)nc(N(C)CC(=O)O)n2)c1C |  |  |  |  | 79.8 | < 74.6 | 76.8 | 1220 | 
Cc1cccc(N(C)c2cc(Cl)nc(NCC(=O)O)n2)c1C | 995 | 77% | < 50 | <68.4 |  |  |  |  | 
